# Measurements published in the M2OR odorant receptor database.
# Residue numbers refer to the chain shown, from its start.
# How the values were obtained:
# Conditions in all cases: stereoisomer not certain
# [1] = molecular target: T1, OR9A4 (Homo sapiens) (UniProt Q8NGU2)
# T1 sequence (whole entry): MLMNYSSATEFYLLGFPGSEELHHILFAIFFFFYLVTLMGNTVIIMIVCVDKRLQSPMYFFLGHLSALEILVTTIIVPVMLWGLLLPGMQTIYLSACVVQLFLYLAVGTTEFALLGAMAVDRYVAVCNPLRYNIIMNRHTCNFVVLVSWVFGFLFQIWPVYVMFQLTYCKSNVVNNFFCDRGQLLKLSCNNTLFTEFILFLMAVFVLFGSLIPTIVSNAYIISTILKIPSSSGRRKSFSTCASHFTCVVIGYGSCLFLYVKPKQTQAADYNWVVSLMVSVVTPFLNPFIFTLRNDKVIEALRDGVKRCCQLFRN
# Summary of the method: (§1)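 Transient luciferase assays in mammalian cell lines were common, though methods varied by source. The values come from published papers and their supplementary material, with extra details from the original authors when needed. Responsive refers to a measured signal the original authors judged statistically different from baseline, and non-responsive (inactive) to the remainder.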
# [2] = molecular target: T2, OR9G1 (Homo sapiens) (UniProt Q8NH87)
# T2 sequence (whole entry): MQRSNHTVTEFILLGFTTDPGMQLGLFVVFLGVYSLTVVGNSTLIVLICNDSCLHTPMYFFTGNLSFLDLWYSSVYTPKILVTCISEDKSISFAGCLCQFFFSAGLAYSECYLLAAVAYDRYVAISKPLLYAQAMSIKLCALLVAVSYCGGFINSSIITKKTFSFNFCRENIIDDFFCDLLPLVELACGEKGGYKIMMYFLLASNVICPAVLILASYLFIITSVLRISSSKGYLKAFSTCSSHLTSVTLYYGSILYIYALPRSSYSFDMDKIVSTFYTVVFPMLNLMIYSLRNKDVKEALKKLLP
# Summary of the method: as §1
# [3] = molecular target: T3, OR9G4 (Homo sapiens) (UniProt Q8NGQ1)
# T3 sequence (whole entry): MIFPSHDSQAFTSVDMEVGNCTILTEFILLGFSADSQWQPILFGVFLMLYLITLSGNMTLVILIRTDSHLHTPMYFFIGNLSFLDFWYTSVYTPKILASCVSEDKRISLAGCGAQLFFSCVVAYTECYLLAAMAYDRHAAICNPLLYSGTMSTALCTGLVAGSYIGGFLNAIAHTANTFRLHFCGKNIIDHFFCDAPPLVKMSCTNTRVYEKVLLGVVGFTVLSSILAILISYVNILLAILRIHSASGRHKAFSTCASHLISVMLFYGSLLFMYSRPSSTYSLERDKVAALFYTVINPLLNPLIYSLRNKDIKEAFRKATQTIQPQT
# Summary of the method: as §1
# [4] = system: T4, OR9G4 H6Y N206D V222A
# T4 sequence (whole entry): T3 sequence (whole entry) with H6Y, N206D, V222A
# Summary of the method: as §1
# [5] = system: T5, OR9G4 N206D V222A
# T5 sequence (whole entry): T3 sequence (whole entry) with N206D, V222A
# Summary of the method: as §1
# [6] = system: T6, OR9G9
# T6 sequence (whole entry): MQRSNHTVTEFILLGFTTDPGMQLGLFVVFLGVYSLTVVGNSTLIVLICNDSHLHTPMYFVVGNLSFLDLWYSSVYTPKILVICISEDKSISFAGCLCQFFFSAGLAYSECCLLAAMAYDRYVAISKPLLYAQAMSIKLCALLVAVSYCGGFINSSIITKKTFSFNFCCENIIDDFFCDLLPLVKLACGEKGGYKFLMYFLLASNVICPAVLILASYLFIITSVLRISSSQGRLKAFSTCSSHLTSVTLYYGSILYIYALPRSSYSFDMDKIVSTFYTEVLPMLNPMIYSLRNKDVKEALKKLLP
# Summary of the method: as §1
# [7] = molecular target: T7, OR9I1 (Homo sapiens) (UniProt Q8NGQ6)
# T7 sequence (whole entry): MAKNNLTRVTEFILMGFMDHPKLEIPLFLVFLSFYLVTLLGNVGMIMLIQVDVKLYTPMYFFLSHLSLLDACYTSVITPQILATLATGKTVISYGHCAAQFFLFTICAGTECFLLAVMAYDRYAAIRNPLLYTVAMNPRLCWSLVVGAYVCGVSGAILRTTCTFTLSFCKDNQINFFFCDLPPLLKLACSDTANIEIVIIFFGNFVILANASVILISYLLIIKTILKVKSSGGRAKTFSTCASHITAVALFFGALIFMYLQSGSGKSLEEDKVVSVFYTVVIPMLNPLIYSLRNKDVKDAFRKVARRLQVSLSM
# Summary of the method: as §1
# [8] = molecular target: T8, OR9K2 (Homo sapiens) (UniProt Q8NGE7)
# T8 sequence (whole entry): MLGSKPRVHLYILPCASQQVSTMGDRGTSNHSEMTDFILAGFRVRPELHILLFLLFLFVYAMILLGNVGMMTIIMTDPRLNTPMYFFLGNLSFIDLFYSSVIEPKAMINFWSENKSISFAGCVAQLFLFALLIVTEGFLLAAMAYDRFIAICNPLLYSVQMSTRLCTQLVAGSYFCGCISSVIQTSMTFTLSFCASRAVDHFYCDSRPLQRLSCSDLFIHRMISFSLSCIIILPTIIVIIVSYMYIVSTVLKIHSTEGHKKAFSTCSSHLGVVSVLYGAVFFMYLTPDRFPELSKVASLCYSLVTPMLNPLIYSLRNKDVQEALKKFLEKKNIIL
# Summary of the method: as §1
# [9] = system: T9, OR9K2 R207H
# T9 sequence (whole entry): T8 sequence (whole entry) with R207H
# Summary of the method: as §1
# [10] = molecular target: T10, OR9Q1 (Homo sapiens) (UniProt Q8NGQ5)
# T10 sequence (whole entry): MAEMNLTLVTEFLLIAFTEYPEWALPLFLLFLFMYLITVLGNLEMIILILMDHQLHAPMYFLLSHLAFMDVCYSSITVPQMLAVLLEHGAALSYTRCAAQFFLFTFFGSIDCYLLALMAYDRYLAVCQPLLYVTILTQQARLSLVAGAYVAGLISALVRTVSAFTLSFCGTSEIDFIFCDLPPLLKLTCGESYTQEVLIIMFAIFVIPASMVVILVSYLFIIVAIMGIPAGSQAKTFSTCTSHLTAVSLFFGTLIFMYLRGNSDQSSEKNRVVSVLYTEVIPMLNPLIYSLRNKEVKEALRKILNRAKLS
# Summary of the method: as §1
# [11] = system: T11, OR9Q1 A83T
# T11 sequence (whole entry): T10 sequence (whole entry) with A83T
# Summary of the method: as §1
# [12] = molecular target: T12, OR9Q2 (Homo sapiens) (UniProt Q8NGE9)
# T12 sequence (whole entry): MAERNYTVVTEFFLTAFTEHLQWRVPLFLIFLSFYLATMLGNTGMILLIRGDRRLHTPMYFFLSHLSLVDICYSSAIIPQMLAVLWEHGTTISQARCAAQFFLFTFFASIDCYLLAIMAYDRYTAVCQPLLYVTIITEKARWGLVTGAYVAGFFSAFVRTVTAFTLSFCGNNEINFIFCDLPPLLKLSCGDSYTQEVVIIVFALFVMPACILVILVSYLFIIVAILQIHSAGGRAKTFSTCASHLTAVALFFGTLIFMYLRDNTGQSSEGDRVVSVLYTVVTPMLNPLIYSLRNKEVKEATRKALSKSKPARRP
# Summary of the method: as §1
# [13] = system: T13, OR9Q2 C179R
# T13 sequence (whole entry): T12 sequence (whole entry) with C179R
# Summary of the method: as §1
# [14] = molecular target: T14, Or10j5 (Mus musculus) (UniProt Q62007)
# T14 sequence (whole entry): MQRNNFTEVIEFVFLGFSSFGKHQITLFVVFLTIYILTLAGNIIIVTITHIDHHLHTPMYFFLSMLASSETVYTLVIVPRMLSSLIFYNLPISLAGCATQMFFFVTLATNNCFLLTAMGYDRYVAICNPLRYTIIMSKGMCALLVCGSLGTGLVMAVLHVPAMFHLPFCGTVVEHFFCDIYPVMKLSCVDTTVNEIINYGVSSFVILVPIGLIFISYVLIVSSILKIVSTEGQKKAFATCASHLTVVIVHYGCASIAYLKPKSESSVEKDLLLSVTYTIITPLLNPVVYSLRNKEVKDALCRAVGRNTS
# Summary of the method: as §1
# [15] = molecular target: T15, Or1m1 (Mus musculus) (UniProt Q8VFM9)
# T15 sequence (whole entry): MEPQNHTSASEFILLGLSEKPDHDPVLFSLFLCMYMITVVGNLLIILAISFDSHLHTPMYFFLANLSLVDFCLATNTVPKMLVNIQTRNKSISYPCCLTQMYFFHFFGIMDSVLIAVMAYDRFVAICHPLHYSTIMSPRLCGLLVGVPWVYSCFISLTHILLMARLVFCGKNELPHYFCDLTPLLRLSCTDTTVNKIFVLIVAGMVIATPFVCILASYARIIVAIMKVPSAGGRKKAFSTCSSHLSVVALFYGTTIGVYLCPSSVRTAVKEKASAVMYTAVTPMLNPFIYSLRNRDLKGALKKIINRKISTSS
# Summary of the method: as §1
# [16] = molecular target: T16, Or2c1 (Mus musculus) (UniProt P23275)
# T16 sequence (whole entry): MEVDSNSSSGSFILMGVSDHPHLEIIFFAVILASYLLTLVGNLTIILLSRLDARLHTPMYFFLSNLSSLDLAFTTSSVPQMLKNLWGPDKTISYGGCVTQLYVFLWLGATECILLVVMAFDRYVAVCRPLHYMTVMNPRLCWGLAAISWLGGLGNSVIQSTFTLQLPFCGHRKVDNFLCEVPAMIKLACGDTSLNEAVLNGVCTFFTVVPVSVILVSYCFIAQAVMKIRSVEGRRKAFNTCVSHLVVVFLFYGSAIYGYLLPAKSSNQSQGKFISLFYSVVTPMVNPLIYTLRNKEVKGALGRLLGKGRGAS
# Summary of the method: as §1
# [17] = molecular target: T17, Or5ar1 (Mus musculus) (UniProt Q8VGS3)
# T17 sequence (whole entry): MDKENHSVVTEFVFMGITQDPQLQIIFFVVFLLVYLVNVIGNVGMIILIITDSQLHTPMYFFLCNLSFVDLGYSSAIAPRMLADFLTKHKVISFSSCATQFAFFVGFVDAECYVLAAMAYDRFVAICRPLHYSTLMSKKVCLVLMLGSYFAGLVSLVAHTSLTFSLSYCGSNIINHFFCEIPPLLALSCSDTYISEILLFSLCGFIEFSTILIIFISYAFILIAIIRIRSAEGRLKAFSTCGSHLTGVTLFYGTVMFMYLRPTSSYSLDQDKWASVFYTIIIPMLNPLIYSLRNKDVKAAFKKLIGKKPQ
# Summary of the method: as §1
# [18] = molecular target: T18, OR9G9 (Homo sapiens) (UniProt P0C7N8)
# T18 sequence (whole entry): T6 sequence (whole entry) with G193C
# Summary of the method: as §1
# [19] = molecular target: T19, Or5an6 (Mus musculus) (UniProt Q8VFV4)
# T19 sequence (whole entry): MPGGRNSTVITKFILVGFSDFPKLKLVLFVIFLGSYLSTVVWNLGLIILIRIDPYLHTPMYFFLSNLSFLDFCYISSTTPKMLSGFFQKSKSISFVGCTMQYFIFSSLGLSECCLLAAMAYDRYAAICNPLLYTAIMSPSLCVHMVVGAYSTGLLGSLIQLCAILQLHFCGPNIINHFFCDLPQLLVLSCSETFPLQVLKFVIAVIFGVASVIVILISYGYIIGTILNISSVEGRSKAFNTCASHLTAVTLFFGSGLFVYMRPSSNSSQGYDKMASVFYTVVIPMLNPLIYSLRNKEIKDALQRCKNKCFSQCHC
# Summary of the method: as §1
# 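Further: active if original authors judged signal statistically different from baseline.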
compound,measurement,setting,value
CCC1OC(=O)C(O)=C1C (centres undefined),odorant receptor agonist call,[1],inactive
same,odorant receptor agonist call,[2],inactive
same,odorant receptor agonist call,[3],inactive
same,odorant receptor agonist call,[4],inactive
same,odorant receptor agonist call,[5],inactive
same,odorant receptor agonist call,[6],inactive
same,odorant receptor agonist call,[7],inactive
same,odorant receptor agonist call,[8],inactive
same,odorant receptor agonist call,[9],inactive
same,odorant receptor agonist call,[10],inactive
same,odorant receptor agonist call,[11],inactive
same,odorant receptor agonist call,[12],inactive
same,odorant receptor agonist call,[13],inactive
CCCCCCCCCO,odorant receptor agonist call,[14],inactive
same,odorant receptor agonist call,[15],inactive
same,odorant receptor agonist call,[16],inactive
same,odorant receptor agonist call,[17],inactive
CCCCC=O,odorant receptor agonist call,[14],inactive
same,odorant receptor agonist call,[15],inactive
same,odorant receptor agonist call,[17],inactive
O=C(O)CCCCCCCCCC(=O)O,odorant receptor agonist call,[14],inactive
CCCCCCCCCCCO,odorant receptor agonist call,[14],inactive
same,odorant receptor agonist call,[15],inactive
same,odorant receptor agonist call,[17],inactive
CCC(S)C(C)CO (centres undefined),odorant receptor agonist call,[1],inactive
same,odorant receptor agonist call,[2],inactive
same,odorant receptor agonist call,[3],inactive
same,odorant receptor agonist call,[18],inactive
same,odorant receptor agonist call,[7],inactive
same,odorant receptor agonist call,[8],inactive
same,odorant receptor agonist call,[10],inactive
same,odorant receptor agonist call,[12],inactive
CCCCC(S)C(C)CO (centres undefined),odorant receptor agonist call,[1],inactive
same,odorant receptor agonist call,[2],inactive
same,odorant receptor agonist call,[3],inactive
same,odorant receptor agonist call,[18],inactive
same,odorant receptor agonist call,[7],inactive
same,odorant receptor agonist call,[8],inactive
same,odorant receptor agonist call,[10],inactive
same,odorant receptor agonist call,[12],inactive
CC1CCCCCCCCCCCCC(=O)C1 (centres undefined),odorant receptor agonist call,[1],inactive
same,odorant receptor agonist call,[2],inactive
same,odorant receptor agonist call,[3],inactive
same,odorant receptor agonist call,[18],inactive
same,odorant receptor agonist call,[7],inactive
same,odorant receptor agonist call,[8],inactive
same,odorant receptor agonist call,[10],inactive
same,odorant receptor agonist call,[12],inactive
same,odorant receptor agonist call,[19],active
